High-throughput results: PubChem, Broad Institute
ERp5 inh: ERp5 (human) disulfide isomerase inhibition | 0.05% of 350,000 active | inhibition, % at 9.99 µM | Q15084 | ERp5 insulin aggregation, absorbance 650 nm, 90 min;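 active = mean replicate inhibition above about 25%, with every replicate also reaching it, limit read from the data, passing the limit was not always enough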
PDI turbidity: blocks human protein disulfide isomerase activity | P07237 | 0.052% of 350,000 active | inhibition, % at 10 µM | PDI insulin aggregation turbidity, A650, 90 min;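 active = mean inhibition across replicates of 30% or more, whatever share of single replicates reach that level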
Target sequence (P07237 whole entry, looked up): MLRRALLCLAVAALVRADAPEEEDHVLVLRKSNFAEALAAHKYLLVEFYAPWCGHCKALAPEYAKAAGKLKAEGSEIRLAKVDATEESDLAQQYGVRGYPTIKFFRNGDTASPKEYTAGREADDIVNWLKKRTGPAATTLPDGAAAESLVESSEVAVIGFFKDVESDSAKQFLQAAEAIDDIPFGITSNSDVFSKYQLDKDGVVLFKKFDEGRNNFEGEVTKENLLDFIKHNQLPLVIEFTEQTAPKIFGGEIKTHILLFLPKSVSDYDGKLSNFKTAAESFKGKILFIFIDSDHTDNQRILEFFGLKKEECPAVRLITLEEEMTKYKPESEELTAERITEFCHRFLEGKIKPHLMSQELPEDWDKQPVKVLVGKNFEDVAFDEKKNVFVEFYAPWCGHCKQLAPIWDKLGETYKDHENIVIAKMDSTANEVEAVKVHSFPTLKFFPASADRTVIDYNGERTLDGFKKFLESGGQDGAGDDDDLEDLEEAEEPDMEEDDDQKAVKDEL
PvdQ acylase: blocks Pseudomonas aeruginosa PvdQ acylase activity; purified PvdQ acylase, fluorescence plate reader; inhibition, % at 10 µM; 0.063% of 340,000 active; AID 488965; in the data active = inhibition above about 30%, passing the limit was not always enough;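 also: 0% = vehicle neutral wells and 100% = reference inhibitor wells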
FN deposition inh: fibronectin deposition inhibition; 0.086% of 350,000 active; AH1F fibroblasts, Alexa488-fibronectin deposition fluorescence, overnight; inhibition, % at 12.6 µM;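 active = mean inhibition across replicates of 30% or more, regardless of how many single replicates reach that level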;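 also: positive control wells lacked labelled fibronectin entirely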
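Material: AH1F fibroblast monolayer depositing Alexa488-labelled fibronectin into matrix | Input: 10000 AH1F cells/well | Medium: DMEM plus 2% serum, read in PBS | Reagent: Alexa488-fibronectin, 24 nM final in well | Compound dosing: One dose per compound, pinned | Schedule: 1 h adhesion, overnight exposure | Measured by: Fluorescence at 485 nm excitation, 525 nm emission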
rRNA inh HTS: selective bacterial rRNA inhibition in E. coli | E. coli WT GFP vs humanized-ribosome RFP mutants, fluorescence, 24 h; stronger effect = lower value; DMSO median 0, no signal -100 | GFP signal change (wild-type ribosome), % (test concentration not listed) | 1.6% of 350,000 active | AID 720706;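 active = significant combined selectivity score with lowered wild-type GFP, culture density cut under 30%, mutant RFP and density less affected; inactive = any of these conditions unmet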
HIV Env fusion: blocks HIV Env-driven cell-cell fusion | HeLa-JRFL Env/CEM21 cell fusion, luciferase | inhibition, % at 12.3 µM | 1.1% of 360,000 active;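 active = mean replicate inhibition score of at least 50 and every replicate individually at or above 50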;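 also: 0% = plate neutral controls and 100% = maraviroc near 300 nM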
An asterisk follows results filed as active; ? = inconclusive; nt = no result given; [ ] = dose if it differs, or a comment. Compounds with a hit are over-represented: about 2.2% of the library has one in this group of screens.

SMILES	ERp5 inh	PDI turbidity	PvdQ acylase	FN deposition inh	rRNA inh HTS	HIV Env fusion
O=C(NCc1ccccn1)[C@H]1[C@H](CO)[C@H]2Cn3c(cccc3=O)[C@@H]1N2CC1CCCC1	1.9	nt	nt	nt	2.3	nt
CN(Cc1ccc(F)cc1)C(=O)c1cccc(S(=O)(=O)N2CCN(c3ccccc3)CC2)c1	1.5	-1.8	6.1	8.2	-2.9	9.6
COc1ccc(CCN2C(=O)c3[nH]nc(-c4ccccc4O)c3C2c2cccc(O)c2)cc1OC (configuration not stated)	nt	14.1	-9.8	-10.0	nt	75.5*
Cc1oc2c(CN3CCCCC3)c(O)ccc2c(=O)c1-c1ccc(Br)cc1	-5.4	-0.5	-9.1	-1.0	10.0	-4.3
COc1ccc(C(=O)Nc2ccc3ccccc3c2)c(OC)c1	1.8	-2.2	-9.0	-5.2	-27.5*	-288.2
COc1ccccc1S(=O)(=O)N(C)C[C@@H]1Oc2cc(C#CCC(C)C)ccc2S(=O)(=O)N([C@@H](C)CO)C[C@@H]1C	-0.1	nt	nt	nt	-0.7	37.9[16.7 µM]
COc1ccc(Cl)cc1NC(=O)CN(C1CCCCC1)S(C)(=O)=O	nt	14.0	-11.9	11.6	nt	124.7*
Cc1ccc(NC(=O)CN(C)CC(=O)Nc2ccccc2Oc2ccccc2)cc1	3.4	2.9	-17.9	-1.9	-34.8*	4.7
CCOc1ccc(NCc2nnc(SCc3ccccc3Cl)n2-c2ccccc2)cc1	nt	4.8	-6.1	-8.6	nt	82.1*
C[C@H](CO)N1C[C@H](C)[C@H](CN(C)Cc2ccncc2)Oc2c(NS(=O)(=O)c3cn(C)cn3)cccc2C1=O	4.7	nt	nt	nt	2.7	nt
COc1ccc2c3c(n(C)c2c1)[C@H](CO)N(C(=O)Nc1ccc(F)cc1)CC31CCN(S(=O)(=O)c2cccs2)CC1	1.8	nt	nt	nt	-0.8	nt
O=C1CN(C(=O)c2ccc(Cl)c(S(=O)(=O)N3CCc4ccccc43)c2)c2ccccc2N1	1.3	-6.5	-13.1	-5.6	-34.6*	9.4
CN(C)S(=O)(=O)c1ccc(C(=O)OCC(=O)c2ccc3c(c2)NC(=O)CO3)cc1	-4.0	-2.2	4.9	3.7	10.6	4.6
Cc1cc(C)c(S(=O)(=O)N/N=C/c2ccc([N+](=O)[O-])o2)c(C)c1	3.5	6.1	-14.0	nt	1.3	-6.7
CCOC(=O)C1CCN(c2ncnc3c2nnn3Cc2ccccc2Cl)CC1	-1.0	-4.1	18.9	2.3	-20.5*	15.1
CC[n+]1c(/C=C/N(C)c2ccccc2)oc2ccccc21	?	-25.1	-12.1	4.9	-18.9*	19.3
COc1ccc(CN(C)C[C@H]2Oc3ccc(NC(=O)Nc4ccc(C(F)(F)F)cc4)cc3CC(=O)N([C@@H](C)CO)C[C@@H]2C)cc1	-4.5	nt	nt	nt	-1.8	12.9[16.7 µM]
NC(=O)C1CCN(C(=O)c2ccc(Cl)c(S(=O)(=O)N3CCc4ccccc43)c2)CC1	0.3	-0.4	nt	nt	-3.4	0.7
CC1CCC(C(C)C)C(OC(=O)Cn2c(-c3ccc(Cl)cc3)[n+](C)c3ccccc32)C1 (configuration not stated)	3.1	8.3	12.2	-6.8	-58.4	68.5*
C[C@H]1CN([C@@H](C)CO)C(=O)c2cccc(NC(=O)Nc3cccc4ccccc34)c2O[C@H]1CN(C)C(=O)Nc1ccc(C(F)(F)F)cc1	11.3	nt	nt	nt	0.0	nt
CCC(C(=O)NC(C)(C)C)n1c(C(c2ccccc2)c2ccccc2)nc2ccccc21 (configuration not stated)	-1.8	nt	nt	-3.8	-3.7	86.0*
CC(=O)N(C)C[C@H]1Oc2c(cccc2N(C)C)C(=O)N(C)C[C@H]1C	nt	nt	nt	-3.0	3.8	nt
CCOCC(=O)Nc1nc2ccc(OCC)cc2s1	nt	5.8	-17.6	-4.0	nt	-245.7
CCn1c2ccccc2c2cc(N)ccc21	nt	-4.1	-16.4	nt	nt	nt
CCCNC(=O)C[C@@H]1C[C@H]2c3cc(NS(C)(=O)=O)ccc3O[C@H]2[C@@H](CO)O1	55.9*	nt	nt	-14.0	-0.6	nt
SMILES	ERp5 inh	PDI turbidity	PvdQ acylase	FN deposition inh	rRNA inh HTS	HIV Env fusion
COc1ccccc1C#Cc1ccc([C@H]2[C@H](C#N)N(C(=O)C3CCCC3)[C@H]2CO)cc1	-1.6	nt	nt	12.8	-0.6	74.3*[16.7 µM]
COCC(=O)Nc1ccc2c(c1)OC[C@H](C)N(CCc1ccccc1)C[C@H](C)[C@@H](OC)CN(C)C2=O	nt	nt	nt	-0.1	-7.7	nt
COc1cccc(OC)c1C(=O)NC(=S)Nc1ccc2c(c1)Cc1ccccc1-2	6.1	4.5	-10.5	3.2	2.6	-46.6
O=C(NCC(F)(F)F)[C@@H]1c2ccccc2C(=O)N(CC23CC4CC(CC(C4)C2)C3)[C@H]1c1ccc(CO)cc1	1.3	nt	nt	nt	nt	74.2*[16.7 µM]
O=C(NC1CCCC1)C(c1ccc(F)cc1)N(Cc1ccccc1)C(=O)c1csnn1 (configuration not stated)	-1.6	1.5	-5.9	-1.8	-0.5	53.8
O=C(CCCc1nc(-c2ccccc2Cl)no1)NC1CCCC1	3.4	-6.2	-10.6	-2.9	5.1	65.6*
COc1ccc2c3c([nH]c2c1)[C@H](CO)N(CC1CC1)CC31CCN(C(=O)c2ccccc2F)CC1	-1.3	nt	nt	nt	0.1	nt
CN(CC(=O)Nc1ccc(F)cc1)C(=O)c1cccc(S(=O)(=O)N2CCN(c3ccc(F)cc3)CC2)c1	-3.1	-9.5	-12.4	-8.6	-38.0	55.2*
CC1Oc2ccccc2C=C1/C=N/Nc1ccc(C(=O)O)cc1 (configuration not stated)	-5.6	-12.7	10.4	-0.4	-22.6*	-150.6
CC(C)N(CCc1ccncc1)C(=S)Nc1cccc(Cl)c1	6.8	6.6	-8.1	4.6	-17.2*	-13.1
COc1ccccc1NCC(O)COc1ccc(C(C)(C)C)cc1 (configuration not stated)	-0.2	-2.5	-10.8	10.8	-38.6*	6.7
CC(C)N1CCc2c(sc(NC(=O)c3ccc([N+](=O)[O-])o3)c2C(N)=O)C1	10.9	1.6	-15.8	18.5	-55.5	106.4*
CCCC#Cc1ccc([C@@H]2[C@@H](CO)N3CCCCN(Cc4cccnc4)C[C@@H]23)cc1	5.4	nt	nt	nt	0.9	nt
COC(CN(C(=O)CCl)C(C(=O)NC1CCCCC1)c1ccccc1C)OC (configuration not stated)	0.6	4.6	-14.0	2.4	7.9	58.7*
c1ccc(-c2ccc3c(c2)c2c4n3CCN=C4CCC2)cc1	nt	-6.2	5.7	0.6	nt	59.7*
Cc1ccc2nc(-c3cccc(S(=O)(=O)N4CCCC4)c3)cn2c1	-3.2	-3.6	-14.5	3.1	-0.6	-23.8
CC1(C)C(=O)Nc2ccccc2N1C(=O)COC(=O)c1cccnc1	5.8	-1.7	7.7	-19.7	-0.6	64.5*
